The text below walks through data of ChEMBL document CHEMBL1136692, “Pharmacokinetic optimization of 3-amino-6-chloropyrazinone acetamide thrombin inhibitors. Implementation of P3 pyridine N-oxides to deliver an orally bioavailable series containing P1 N-benzylamides” (Bioorg Med Chem Lett, 2003).

Data set [1] in a line: Maximum plasma concentration (Cmax) in rat (in vivo) at a dose of 10 mg/kg. Format: ADME, organism-based. The arrangement: dose 10 mg/kg. A digest of the protocol:
(§1)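 Maximum plasma concentration in rat (10 mg/kg) and in rhesus (5 mg/kg), each measured at the dose stated for its species.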

Data set [2] in a line: Partition coefficient (logP) of the compound. Format: physicochemical. The conditions noted are these: octanol/water.
For data set [3], the system named is Rattus norvegicus. The experiment in a line: Thrombin time of occlusion after intravenous administration in rat model of FeCl3-induced carotid thrombosis. Format: functional.
Data set [4] in a line: Oral bioavailability (10 mg/kg) was determined in rat. Format: ADME, organism-based. The conditions noted are these: in vivo.
The nature of data set [5]: Plasma clearance (pharmacokinetic parameter) in rat (in vivo) at a dose of 10 mg/kg. Format: ADME, organism-based. The arrangement: dose 10 mg/kg. The conditions noted are these: read-out: Clp. A digest of the protocol: (§2)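 Plasma clearance and volume of distribution determined at a species-specific dose: 1 mg/kg for dog, 10 mg/kg for rat, 5 mg/kg for rhesus.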
Data set [6] is described as follows: Vd (5 mg/kg) was determined in rhesus (in vivo). It counts as ADME, organism-based, Macaca mulatta. Particulars: rhesus monkey; call rule not given here. In a few lines:
as §2

Data set [7] can be described thus: Oral bioavailability (1 mg/kg) was determined in dog. Particulars: in vivo.
The species named for data set [8] is Homo sapiens. As to the kind of experiment: Concentration required to double the activated partial thromboplastin time (aPPT) in human plasma. Format: functional, cell-free. A digest of the protocol:
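Anticoagulant assay in human plasma. The value is the concentration of inhibitor that doubles the activated partial thromboplastin time (2×aPTT).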

The nature of data set [9]: Half life period after intravenous administration (10 mg/kg) was determined in rat (in vivo). It counts as ADME, organism-based.
Data set [10] can be described thus: Maximum plasma concentration (Cmax) in dog (in vivo) at a dose of 1 mg/kg. It counts as ADME, organism-based, Canis lupus familiaris. Further details: dose 1 mg/kg. In a few lines: (§3)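 Dog pharmacokinetics after oral dosing at 1 mg/kg, or at 0.7 or 0.5 mg/kg where footnoted. Cmax (µM) and oral half-life (h) from plasma levels.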
Data set [11] in a line: Oral bioavailability (5 mg/kg) was determined in rhesus. Particulars: Macaca mulatta, rhesus monkey, in vivo.
Data set [12] in a line: Maximum plasma concentration (Cmax) in rhesus monkey(in vivo) at a dose of 5 mg/kg. Format: ADME, organism-based. The arrangement: dose 5 mg/kg. The conditions noted are these: cercopithecidae. In a few lines:
as §1

The nature of data set [13]: Vd (10 mg/kg) was determined in rat (in vivo). It counts as ADME, organism-based. A digest of the protocol: as §2
A short description of data set [14]: Half life period after intravenous administration (5 mg/kg) was determined in rhesus (in vivo). The conditions noted are these: rhesus monkey. It counts as ADME, organism-based, Macaca mulatta.
Data set [15] relates to Rattus norvegicus. The experiment in a line: Time of occlusion after intravenous administration in rat model of FeCl3-induced carotid thrombosis. It counts as functional. In a few lines:
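Rat carotid artery thrombosis induced with FeCl3. Compound given iv as a continuous infusion (µg/kg/min; vehicle 0.3% DMSO). Read-outs: incidence of occlusion, time to occlusion, thrombin time, aPTT (s) and plasma level (µM).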

Data set [16] in a line: Maximum plasma concentration (Cmax) in dog at a dose of 1 mg/kg. It counts as ADME, organism-based, Canis lupus familiaris. The arrangement: dose 1 mg/kg. In a few lines: as §3
A short description of data set [17]: Vd (1 mg/kg) was determined in dog (in vivo). Format: ADME, organism-based, Canis lupus familiaris. In a few lines: as §2
Data set [18] in a line: Half life period after intravenous administration (1 mg/kg) was determined in dog (in vivo). Format: ADME, organism-based, Canis lupus familiaris.
The nature of data set [19]: t1/2 in dog. Format: ADME, organism-based, Canis lupus familiaris. The conditions noted are these: in vivo. In a few lines:
as §3

The nature of data set [20]: Plasma clearance (pharmacokinetic parameter) in dog (in vivo) at a dose of 1 mg/kg. Further details: dose 1 mg/kg. Particulars: read-out: Clp. Format: ADME, organism-based, Canis lupus familiaris. A digest of the protocol: as §2
Data set [21] has as its system Rattus norvegicus. As to the kind of experiment: […] activated partial thromboplastin time(APPT) after intravenous administration in rat model of FeCl3-induced carotid thrombosis. It counts as functional.
Data set [22] is described as follows: Plasma clearance (pharmacokinetic parameter) in rhesus (in vivo) at a dose of 5 mg/kg. Format: ADME, organism-based, Macaca mulatta. Further details: dose 5 mg/kg. Particulars: rhesus monkey, read-out: Clp. In a few lines:
as §2

A short description of data set [23]: Vd in dog. It counts as ADME, organism-based, Canis lupus familiaris. The conditions noted are these: in vivo. In a few lines: (§4)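 Dog pharmacokinetics. Parameters are plasma clearance (mL/min/kg), volume of distribution (L/kg), iv half-life (h) and oral bioavailability F (%).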
Data set [24] can be described thus: Half life period after intravenous administration in dog. It counts as ADME, organism-based, Canis lupus familiaris. Particulars: in vivo. A digest of the protocol:
as §4

Data set [25] in a line: Compound was tested for percent protein binding (PB) in human. Format: ADME. Particulars: read-out: PB (converted). A digest of the protocol:
(§5)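 Plasma protein binding given as percent free drug, measured in dog plasma and in human plasma.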

Data set [26] is described as follows: Plasma clearance (pharmacokinetic parameter) in dog was determined. It counts as ADME, organism-based, Canis lupus familiaris. Particulars: read-out: Clp. A digest of the protocol: as §4
Data set [27] in a line: Compound was tested for percent protein binding (PB) in dog. Particulars: read-out: PB (converted). Format: ADME, organism-based, Canis lupus familiaris. In a few lines:
as §5

The species named for data set [28] is Homo sapiens. As to the kind of experiment: Human microsome stabilities are reported as the ratio of the % remaining after a 1 hr incubation versus the internal standard thrombin inhibitor. Format: functional. The arrangement: unit not given here.
A short description of data set [29]: Oral bioavailability in dog. Particulars: in vivo. Format: ADME, organism-based, Canis lupus familiaris. A digest of the protocol: as §4
For data set [30], the target named is Prothrombin (Homo sapiens, UniProt P00734). As to the kind of experiment: Inhibitory activity against human thrombin.
Data set [31] is described as follows: Maximum plasma concentration (Cmax) in dog at a dose of […] mg/kg. It counts as ADME, organism-based, Canis lupus familiaris.

Broadly, the Cmax is the maximum level reached in the sampled fluid or tissue. As usually defined, the logP is the decadic logarithm of the partition coefficient of the neutral form, usually between octanol and water. Usually bioavailability stands for dose-corrected exposure relative to a reference, in per cent. What is called Vd is the apparent volume that relates the amount in the body to the concentration in plasma or blood. One may read the half-life as the time in which the quantity being followed falls by half. In the case of `O=C(Cn1c(Cl)cnc(NCC(F)(F)c2cccc[n+]2[O-])c1=O)NCc1ccccc1F`, the Cmax in data set [1] was 1940 nM; in [10] it was 3280 nM; in data set [12], 1050 nM; in [16], 3500 nM. Also, the logP in [2] was found to be 1.39. Also, in [3], the TT is 59.3 s. Also, the bioavailability in data set [4] was determined as 52%; in [7], 40%; in [11], 21%. Besides, the values for the clearance in data set [5], in data set [20] and in data set [22] were 43 mL/min/kg, 1.55 mL/min/kg and 19 mL/min/kg, respectively. Besides, the Vd came out at 1.5 L/kg in data set [6], 0.93 L/kg in data set [13] and 0.49 L/kg in data set [17]. This compound also gave a Concentration in [8] of 0.4 µM. For the same compound, the half-life is 0.43 h in data set [9], 1.1 h in [14], 6.3 h in data set [18] and 4.9 h in data set [19]. This compound displayed a TTO in data set [15] of 15. In addition, in data set [21], the APTT was 22.6 s.
Consider `O=C(Cn1c(Cl)cnc(NCC(F)(F)c2ccccn2)c1=O)NCc1ncccc1F` [DPOC-4088], for which the Vd in data set [23] was 0.62 L/kg. This compound gave a half-life in data set [24] of 4.5 h. The fraction unbound in data set [25] is 0.86; in [27] it was 0.67. Further, in data set [8], the Concentration worked out at 0.78 µM. Also, the clearance in data set [26] turned out to be 2.2 mL/min/kg.
A word on the Ki: it is a measure of affinity in units of concentration, obtained from inhibition or displacement. As for `O=C(Cn1c(Cl)cnc(NCC(F)(F)c2cccc[n+]2[O-])c1=O)NCc1ncccc1F`, in data set [23], the Vd is 1.13 L/kg. The same compound displayed a logP in data set [2] of 0.19. The half-life in data set [24] is 2.9 h; in [19], 2.5 h. Further, the figures for the fraction unbound in data set [25] and in data set [27] were 0.3 and 0.2, respectively. For the same compound, the Ratio in [28] came out at 6.5. In addition, the Concentration in data set [8] was 0.54 µM. The clearance in data set [26] was determined as 4.91 mL/min/kg. For the same compound, the bioavailability in [29] is 83%. The same compound came in with a Ki in data set [30] of 3.1 nM. The Cmax in [16] came out at 1780 nM.
As to `O=C(Cn1c(Cl)cnc(NCC(F)(F)c2cccc[n+]2[O-])c1=O)NCc1ncccc1Cl`, the Vd in data set [23] was determined as 1.17 L/kg. The compound further returned a logP in data set [2] of 0.75. The half-life in data set [24] was 6 h; in data set [19] it was 5.5 h. Besides, the fraction unbound in [25] is 0.59; in [27], 0.5. In addition, the Ratio in data set [28] turned out to be 1.3. This compound also had a Concentration in [8] of 0.47 µM. Besides, the clearance in data set [26] was 3.03 mL/min/kg. Besides, the Cmax in data set [31] (0.7 mg/kg) turned out to be 1090 nM. The affinity in data set [30], expressed as Ki, was 2.9 nM.
For the compound `O=C(Cn1c(Cl)cnc(NCC(F)(F)c2cccc[n+]2[O-])c1=O)NCc1cccc(F)c1`, in data set [2], the logP result is listed as “Not Active”. In addition, the Ratio in data set [28] stood at 0.71. The compound also showed a Concentration in [8] of 0.86 µM. The same compound displayed a Cmax in data set [31] (0.5 mg/kg) of 1370 nM. The compound further came in with a Ki in data set [30] of 7.3 nM. In addition, the half-life in data set [19] is 4.1 h.
The compound `COc1ccccc1CNC(=O)Cn1c(Cl)cnc(NCC(F)(F)c2cccc[n+]2[O-])c1=O` yielded a logP in [2] of 1.36. In addition, the Ratio in [28] is 0.44. The compound further had a Concentration in data set [8] of 0.56 µM. The highest level in data set [31] (0.5 mg/kg) (Cmax) was 2480 nM. This compound also registered a Ki in [30] of 3 nM. For the same compound, in [19], the half-life was 3.8 h.
